Measured values published in ChEMBL document CHEMBL1156069, “Optimising metabolic stability in lipophilic chemical space: the identification of a metabolically stable pyrazolopyrimidine CRF-1 receptor antagonist” (Bioorg Med Chem Lett, 2009).

Legend:
[1] = target: T1, Corticotropin-releasing factor receptor 1 (Homo sapiens, UniProt P34998); experiment: Antagonist activity at human recombinant CRF1 receptor expressed in CHO cells assessed as inhibition of CRF-induced cAMP production; format: functional, cell-based
T1 sequence (P34998 whole entry): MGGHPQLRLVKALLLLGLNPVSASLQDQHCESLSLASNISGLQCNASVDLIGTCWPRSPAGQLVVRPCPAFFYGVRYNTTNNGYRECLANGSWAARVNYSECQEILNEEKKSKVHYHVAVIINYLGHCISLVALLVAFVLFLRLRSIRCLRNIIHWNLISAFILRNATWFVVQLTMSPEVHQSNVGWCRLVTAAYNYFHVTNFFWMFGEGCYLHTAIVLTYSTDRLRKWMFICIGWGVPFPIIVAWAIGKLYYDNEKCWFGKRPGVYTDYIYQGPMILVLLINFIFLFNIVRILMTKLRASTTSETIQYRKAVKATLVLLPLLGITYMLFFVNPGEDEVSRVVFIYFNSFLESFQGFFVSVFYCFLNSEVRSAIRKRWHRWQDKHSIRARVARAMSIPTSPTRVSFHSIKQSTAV
Outline: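 CHO cells stably expressing recombinant human CRF-1, grown in DMEM:F12 with 10% FBS, 1% Glutamax and Geneticin at 37 °C, 5% CO2 to 70% confluence. hCRF (10 nM final) added with compound to 10,000 cells/well in PBS with IBMX. cAMP read by enzyme-fragment complementation kit. 0.5-log serial dilutions, repeated tests, 4-parameter logistic IC50. Ki by Cheng–Prusoff from agonist EC50 measured the same day.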

[2] = system: Liver microsomes; experiment: Intrinsic clearance in human liver microsomes assessed per mg of protein; format: ADME, Microsome
[3] = system: Liver microsomes; experiment: Intrinsic clearance in rat liver microsomes assessed per mg of protein; format: ADME, Microsome
[4] = Chemical stability of the compound; format: physicochemical
[5] = Chemical stability at pH 1.2 assessed as compound remaining at 50 degC after 14 days; format: physicochemical; settings: buffer, read-out: Stability
[6] = Clearance in rat at 0.1 mg/kg, iv and 5 mg/kg, po; format: ADME, organism-based; settings: in vivo
[7] = Volume of distribution in rat at 0.1 mg/kg, iv and 5 mg/kg, po; format: ADME, organism-based; settings: in vivo
[8] = Half life in rat at 0.1 mg/kg, iv and 5 mg/kg, po; format: ADME, organism-based; settings: in vivo
[9] = Bioavailability in rat at 0.1 mg/kg, iv and 5 mg/kg, po; format: ADME, organism-based; settings: in vivo

Compound	Ki [1]	clearance [2]	clearance [3]	Stability [4]	remaining at 336 h [5]	clearance [6]	Vd [7]	half-life [8]	bioavailability [9]
COc1ccc(-n2ncc3c(NC(C4CC4)C4CC4)nc(C)nc32)c(C)c1	32 nM	< 11 µL/min/mg	25 µL/min/mg	Stable	51%	27 mL/min/kg	7 L/kg	1.9 h	43%
CCCN(CCOC)c1nc(C)nc2c1c(C)nn2-c1cnc(N(C)C)cc1C	183 nM	160 µL/min/mg	206 µL/min/mg						
COCCN(CCOC)c1nc(C)nc2c1c(C)nn2-c1ccc(OC)cc1C	193 nM	66 µL/min/mg	47 µL/min/mg						
CCCNCc1noc(Nc2nc(C)nc3c2c(C)nn3-c2ccc(OC)cc2C)n1	84 nM	51 µL/min/mg	66 µL/min/mg						
CCCN(CCOC)c1nc(C)nc2c1cnn2-c1ccc(OC)cc1C	132 nM	16 µL/min/mg	387 µL/min/mg						
CCC[C@@H](CO)Nc1nc(C)nc2c1c(C)nn2-c1ccc(OC)cc1C	574 nM	10 µL/min/mg	36 µL/min/mg						
CCCNCc1nnc(Nc2nc(C)nc3c2c(C)nn3-c2ccc(OC)cc2C)o1	996 nM	34 µL/min/mg	40 µL/min/mg						
CCCCN(CC)c1nc(C)nc2c1c(C)nn2-c1c(C)cc(C)cc1C	9 nM	> 320 µL/min/mg							
CCN(CCOC)c1nc(C)nc2c1c(C)nn2-c1ccc(OC)cc1C	117 nM	117 µL/min/mg	104 µL/min/mg						
CC[C@@H](CO)Nc1nc(C)nc2c1c(C)nn2-c1ccc(OC)cc1C	620 nM	< 7 µL/min/mg	27 µL/min/mg						
CCC(CC)Nc1nc(C)nc2c1cnn2-c1ccc(OC)cc1C	85 nM	15 µL/min/mg	246 µL/min/mg						
CCCN(CC(=O)N(C)C)c1nc(C)nc2c1c(C)nn2-c1ccc(OC)cc1C	1410 nM	18 µL/min/mg	22 µL/min/mg						
CCCN(CCOC)c1nc(C)nc2c1c(C)nn2-c1ccc(C(N)=O)cc1C	275 nM	17 µL/min/mg	22 µL/min/mg						
CCCNCc1cncn1Nc1nc(C)nc2c1c(C)nn2-c1ccc(OC)cc1C	2500 nM	196 µL/min/mg	85 µL/min/mg						
CCCN(CCOC)c1nc(C)nc2c1c(C)nn2-c1ccc(OC)nc1OC	17 nM	218 µL/min/mg	159 µL/min/mg						

Results, then the compound that gave them:

Ki [1]	clearance [2]	clearance [3]	Stability [4]	remaining at 336 h [5]	clearance [6]	Vd [7]	half-life [8]	bioavailability [9]	Compound
400 nM	96 µL/min/mg	67 µL/min/mg							CCCNCc1nccn1Nc1nc(C)nc2c1c(C)nn2-c1ccc(OC)cc1C
210 nM	37 µL/min/mg	53 µL/min/mg							CC[C@H](COC)Nc1nc(C)nc2c1c(C)nn2-c1ccc(OC)cc1C
35 nM	< 12 µL/min/mg	24 µL/min/mg							COc1ccc(-n2nc(C)c3c(NC(C4CC4)C4CC4)nc(C)nc32)c(C)c1
43 nM	117 µL/min/mg	163 µL/min/mg							CCCN(CCOC)c1nc(C)nc2c1c(C)nn2-c1ccc(OC)nc1C
42 nM	64 µL/min/mg	72 µL/min/mg							CCC(CC)Nc1nc(C)nc2c1c(C)nn2-c1ccc(OC)cc1C
577 nM	38 µL/min/mg	13 µL/min/mg							CCCN(CCOC)c1nc(C)nc2c1c(C)nn2-c1ccc(C(N)=O)nc1C
13 nM	172 µL/min/mg	23 µL/min/mg							CCCN(CCOC)c1nc(C)nc2c1c(C)nn2-c1ccc(OC)cc1C
135 nM	52 µL/min/mg	105 µL/min/mg							CC[C@@H](COC)Nc1nc(C)nc2c1c(C)nn2-c1ccc(OC)cc1C
129 nM	80 µL/min/mg	117 µL/min/mg							CCCN(CCO)c1nc(C)nc2c1c(C)nn2-c1ccc(OC)cc1C
101 nM	147 µL/min/mg	< 11 µL/min/mg							CCCN(CCOC)c1nc(C)nc2c1c(C)nn2-c1ccc(C#N)cc1C
74 nM	86 µL/min/mg	90 µL/min/mg							CCCN(CCOC)c1nc(C)nc2c1c(C)nn2-c1ccc(OC)cc1OC
124 nM	29 µL/min/mg	58 µL/min/mg							CCCNCc1nc(Nc2nc(C)nc3c2c(C)nn3-c2ccc(OC)cc2C)no1
632 nM	151 µL/min/mg	166 µL/min/mg							CCCN(CCOC)c1nc(C)nc2c1c(C)nn2-c1ccc(C#N)cc1C#N
76 nM	23 µL/min/mg	41 µL/min/mg							CCC[C@H](CO)Nc1nc(C)nc2c1c(C)nn2-c1ccc(OC)cc1C
1130 nM	< 7 µL/min/mg	23 µL/min/mg							CC[C@H](CO)Nc1nc(C)nc2c1c(C)nn2-c1ccc(OC)cc1C
